Source: ChEMBL document CHEMBL4689842, “EUbOPEN Chemogenomics Library wave 1” (2021)

Tested on: U2OS
Test: Multiplex assay against U2OS
Assay type: toxicity, cell-based
Conditions: human
Summary of the method: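 Tubulin, mitochondrial-mass and membrane-permeability phenotypes are per cents of healthy-nucleus cells. Cells were gated by CellPathfinder machine learning into Hoechst high-intensity objects or normal cells, normal cells into healthy, pyknosed or fragmented nuclei, and pyknosed cells into mitotic or apoptotic. Before that, live cells stained at seeding with Hoechst33342, BioTracker Green Microtubule Cytoskeleton Dye, MitoTracker Red and Annexin V Alexa Fluor 680 were imaged on a CQ1 microscope at 37°C and 5% CO2 after compound addition.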

[1] = 12 h, 1 µM, compound concentration 1 uM, replicate 1
[2] = 12 h, 1 µM, compound concentration 1 uM, replicate 2
[3] = 12 h, 10 µM, compound concentration 10 uM, replicate 1
[4] = 12 h, 10 µM, compound concentration 10 uM, replicate 2
[5] = 24 h, 1 µM, compound concentration 1 uM, replicate 1
[6] = 24 h, 1 µM, compound concentration 1 uM, replicate 2
[7] = 24 h, 10 µM, compound concentration 10 uM, replicate 1
[8] = 24 h, 10 µM, compound concentration 10 uM, replicate 2
[9] = 48 h, 1 µM, compound concentration 1 uM, replicate 1
[10] = 48 h, 1 µM, compound concentration 1 uM, replicate 2
[11] = 48 h, 10 µM, compound concentration 10 uM, replicate 1
[12] = 48 h, 10 µM, compound concentration 10 uM, replicate 2

## COc1cc2c(NC3CCN(C(C)C)CC3)nc(N3CCC(F)(F)CC3)nc2cc1OCCCN1CCCC1
[1]
  Population Apoptotic (%): 44%
  Population Fragmented Nuclei (%): 10%
  Population Healthy Nuclei (%): 72%
  Population Hoechst High Intensity Objects (%): 13%
  Population Mitochondria Different-Phenotype (%): 17%
  Population Mitotic Cells (%): 55%
  Population Normal (%): 86%
  Population Pyknosed Nuclei (%): 17%
  Total Cell Count: 136
[2]
  Population Apoptotic (%): 30%
  Population Fragmented Nuclei (%): 20%
  Population Healthy Nuclei (%): 67%
  Population Hoechst High Intensity Objects (%): 5%
  Population Membrane Permeable-Phenotype (%): 3%
  Population Mitochondria Different-Phenotype (%): 22%
  Population Mitotic Cells (%): 70%
  Population Normal (%): 94%
  Population Pyknosed Nuclei (%): 11%
  Population Tubulin-Different-Phenotype (%): 19%
  Total Cell Count: 105
[3]
  Population Apoptotic (%): 68%
  Population Fragmented Nuclei (%): 14%
  Population Healthy Nuclei (%): 71%
  Population Hoechst High Intensity Objects (%): 8%
  Population Membrane Permeable-Phenotype (%): 27%
  Population Mitochondria Different-Phenotype (%): 98%
  Population Mitotic Cells (%): 31%
  Population Normal (%): 91%
  Population Pyknosed Nuclei (%): 14%
  Population Tubulin-Different-Phenotype (%): 100%
  Total Cell Count: 181
[4]
  Population Apoptotic (%): 66%
  Population Fragmented Nuclei (%): 11%
  Population Healthy Nuclei (%): 76%
  Population Membrane Permeable-Phenotype (%): 66%
  Population Mitochondria Different-Phenotype (%): 97%
  Population Mitotic Cells (%): 33%
  Population Pyknosed Nuclei (%): 11%
  Population Tubulin-Different-Phenotype (%): 97%
  Total Cell Count: 89
[5]
  Population Apoptotic (%): 31%
  Population Fragmented Nuclei (%): 9%
  Population Healthy Nuclei (%): 65%
  Population Hoechst High Intensity Objects (%): 11%
  Population Membrane Permeable-Phenotype (%): 0%
  Population Mitochondria Different-Phenotype (%): 8%
  Population Mitotic Cells (%): 68%
  Population Normal (%): 88%
  Population Pyknosed Nuclei (%): 24%
  Population Tubulin-Different-Phenotype (%): 9%
  Total Cell Count: 157
[6]
  Population Apoptotic (%): 29%
  Population Fragmented Nuclei (%): 14%
  Population Healthy Nuclei (%): 68%
  Population Hoechst High Intensity Objects (%): 8%
  Population Membrane Permeable-Phenotype (%): 2%
  Population Mitochondria Different-Phenotype (%): 7%
  Population Mitotic Cells (%): 70%
  Population Normal (%): 91%
  Population Pyknosed Nuclei (%): 16%
  Population Tubulin-Different-Phenotype (%): 12%
  Total Cell Count: 113
[7]
  Population Apoptotic (%): 70%
  Population Fragmented Nuclei (%): 14%
  Population Healthy Nuclei (%): 60%
  Population Hoechst High Intensity Objects (%): 6%
  Population Membrane Permeable-Phenotype (%): 56%
  Population Mitochondria Different-Phenotype (%): 98%
  Population Mitotic Cells (%): 30%
  Population Normal (%): 93%
  Population Pyknosed Nuclei (%): 24%
  Population Tubulin-Different-Phenotype (%): 98%
  Total Cell Count: 218
[8]
  Population Apoptotic (%): 90%
  Population Fragmented Nuclei (%): 18%
  Population Healthy Nuclei (%): 59%
  Population Hoechst High Intensity Objects (%): 7%
  Population Membrane Permeable-Phenotype (%): 82%
  Population Mitochondria Different-Phenotype (%): 100%
  Population Mitotic Cells (%): 9%
  Population Normal (%): 92%
  Population Pyknosed Nuclei (%): 22%
  Population Tubulin-Different-Phenotype (%): 96%
  Total Cell Count: 112
[9]
  Population Apoptotic (%): 27%
  Population Fragmented Nuclei (%): 11%
  Population Healthy Nuclei (%): 64%
  Population Hoechst High Intensity Objects (%): 10%
  Population Mitochondria Different-Phenotype (%): 4%
  Population Mitotic Cells (%): 72%
  Population Normal (%): 89%
  Population Pyknosed Nuclei (%): 24%
  Population Tubulin-Different-Phenotype (%): 15%
  Total Cell Count: 194
[10]
  Population Apoptotic (%): 29%
  Population Fragmented Nuclei (%): 8%
  Population Healthy Nuclei (%): 78%
  Population Hoechst High Intensity Objects (%): 8%
  Population Membrane Permeable-Phenotype (%): 2%
  Population Mitochondria Different-Phenotype (%): 8%
  Population Mitotic Cells (%): 70%
  Population Normal (%): 91%
  Population Pyknosed Nuclei (%): 12%
  Population Tubulin-Different-Phenotype (%): 24%
  Total Cell Count: 141
[11]
  Population Apoptotic (%): 79%
  Population Fragmented Nuclei (%): 20%
  Population Healthy Nuclei (%): 44%
  Population Hoechst High Intensity Objects (%): 11%
  Population Membrane Permeable-Phenotype (%): 55%
  Population Mitochondria Different-Phenotype (%): 100%
  Population Mitotic Cells (%): 20%
  Population Normal (%): 88%
  Population Pyknosed Nuclei (%): 35%
  Population Tubulin-Different-Phenotype (%): 92%
  Total Cell Count: 337
[12]
  Population Apoptotic (%): 92%
  Population Fragmented Nuclei (%): 12%
  Population Healthy Nuclei (%): 63%
  Population Hoechst High Intensity Objects (%): 12%
  Population Membrane Permeable-Phenotype (%): 75%
  Population Mitochondria Different-Phenotype (%): 97%
  Population Mitotic Cells (%): 7%
  Population Normal (%): 87%
  Population Pyknosed Nuclei (%): 24%
  Population Tubulin-Different-Phenotype (%): 88%
  Total Cell Count: 149
